ChEMBL document CHEMBL1177699, “Identification and functional characterization of a stable, centrally active derivative of the neurotensin (8-13) fragment as a potential first-in-class analgesic” (J Med Chem, 2010)
Numbered stars: 1 amine (or outer) side, 2 acyl side, 3 side chain; on linkers, the order of the positions; unused ones are H or OH. Square brackets hold non-standard residues; d marks the D form. Peptide text beside a SMILES is read from it. * marks the point of attachment. Hexanoyl(6-NMe3+) = C[N+](C)(C)CCCCCC(=O)*; Pentanoyl(5-guanidino) = NC(N)=NCCCCC(=O)*; Ava(2S-Me) = C[C@@H](CCCN[*:1])C(=O)[*:2]; X30 = C[C@@H](CCCCC[N+](C)(C)C)C(=O)*; X21 = CC/N=C(\NCC)NCCC[C@H](C)C(=O)*; X9 = C[C@@H](CCCC[N+](C)(C)C)C(=O)*; X28 = C/N=C(\NC)NCCC[C@H](C)C(=O)*; NMe5Ava = CN(CCCCC(=O)[*:2])[*:1]; X17 = C[C@@H](CCCN1CCNC1=N)C(=O)*; X25 = C[C@@H](CCCNC1=NCCN1)C(=O)*; X23 = CCNC(=N)NCCC[C@H](C)C(=O)*; X10 = C[C@@H](CCCCCN(C)C)C(=O)*; X14 = CNC(=N)NCCC[C@H](C)C(=O)*; X8 = C[C@@H](CCCNC(=N)N)C(=O)*; X13 = CC/N=C(\NCC)NCCCCC(=O)*; X32 = C[N+](C)(C)CCCCCCC(=O)*; Tle = CC(C)(C)[C@H](N)C(=O)O; X5 = CCN1CCN(CCCCC(=O)*)C1=N; X11 = C[C@@H](CCCCCN)C(=O)*; X12 = CNCCCCC[C@H](C)C(=O)*; X15 = O=C(CCCCNC1=NCCCN1)*; X18 = N=C1NCCN1CCCCC(=O)*; X31 = CCNC(=N)NCCCCC(=O)*; X2 = O=C(CCCCNC1=NCCN1)*; X20 = CNC(=N)NCCCCC(=O)*; X16 = CN(C)CCCCCCC(=O)*; X19 = CN(C)CCCCC(=O)*; Ahp = NCCCCCCC(=O)O; X29 = CNCCCCCC(=O)*; X6 = CNCCCCCCC(=O)*; Ahx = NCCCCCC(=O)O; Ava = NCCCCC(=O)O

Tests used:
Rattus norvegicus [1] = assay: Analgesic activity in ip dosed Sprague-Dawley rat assessed as paw withdrawal latency by hot plate assay; format: functional
Procedure, shortened: (§1)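 Male Sprague-Dawley rats (240–280 g), 10 mg/kg i.p. (morphine 5 mg/kg, saline controls). Hotplate held at 53.0±0.2°C; latency to hind-paw lift, nibble or shake at serial time points, 30 s cut-off. %MPE from pre- and post-drug latencies; endpoints are maximal %MPE, duration at 100% MPE and area under the response curve. n ≥ 6.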

Rattus norvegicus [2] = assay: Analgesic activity in Sprague-Dawley rat assessed as maximal possible effect paw at 10 mg/kg, ip by hot plate assay; format: functional; conditions: route intraperitoneal; procedure, shortened: as §1

Compound | Duration at 100% MPE (Rattus norvegicus [1]) [min] | MPE (Rattus norvegicus [2]) [%]
CC(C)C[C@H](NC(=O)[C@@H](NC(=O)[C@H](Cc1ccc(O)cc1)NC(=O)[C@@H]1CCCN1C(=O)[C@H](CCCNC(=N)N)NC(=O)CCCCCCN(C)C)C(C)(C)C)C(=O)O (X16-RPY[Tle]L-OH) | 0 | 29
CC(C)C[C@H](NC(=O)[C@@H](NC(=O)[C@H](Cc1ccc(O)cc1)NC(=O)[C@@H]1CCCN1C(=O)[C@H](CCCNC(=N)N)NC(=O)CCCCN(C)C)C(C)(C)C)C(=O)O (X19-RPY[Tle]L-OH) | 90 | 100
CNCCCCC[C@H](C)C(=O)N[C@@H](CCCNC(=N)N)C(=O)N1CCC[C@H]1C(=O)N[C@@H](Cc1ccc(O)cc1)C(=O)N[C@H](C(=O)N[C@@H](CC(C)C)C(=O)O)C(C)(C)C (X12-RPY[Tle]L-OH) | 75 | 100
CNCCCCCC(=O)N[C@@H](CCCNC(=N)N)C(=O)N1CCC[C@H]1C(=O)N[C@@H](Cc1ccc(O)cc1)C(=O)N[C@H](C(=O)N[C@@H](CC(C)C)C(=O)O)C(C)(C)C (X29-RPY[Tle]L-OH) | 30 | 100
CNCCCCCCC(=O)N[C@@H](CCCNC(=N)N)C(=O)N1CCC[C@H]1C(=O)N[C@@H](Cc1ccc(O)cc1)C(=O)N[C@H](C(=O)N[C@@H](CC(C)C)C(=O)O)C(C)(C)C (X6-RPY[Tle]L-OH) | 0 | 59.32
CC(C)C[C@H](NC(=O)[C@@H](NC(=O)[C@H](Cc1ccc(O)cc1)NC(=O)[C@@H]1CCCN1C(=O)[C@H](CCCNC(=N)N)NC(=O)CCCCCC[N+](C)(C)C)C(C)(C)C)C(=O)O.[Cl-] (X32-RPY[Tle]L-OH) | 0 | 55.7
CC(C)C[C@H](NC(=O)[C@@H](NC(=O)[C@H](Cc1ccc(O)cc1)NC(=O)[C@@H]1CCCN1C(=O)[C@H](CCCNC(=N)N)NC(=O)CCCCNC(=N)N)C(C)(C)C)C(=O)O ({Pentanoyl(5-guanidino)}-RPY[Tle]L-OH) | 0 | 50.86
CC(C)C[C@H](NC(=O)[C@@H](NC(=O)[C@H](Cc1ccc(O)cc1)NC(=O)[C@@H]1CCCN1C(=O)[C@H](CCCNC(=N)N)NC(=O)CCCCN)C(C)(C)C)C(=O)O (H-[Ava]RPY[Tle]L-OH) | 0 | 51.69
CC(C)C[C@H](NC(=O)[C@@H](NC(=O)[C@H](Cc1ccc(O)cc1)NC(=O)[C@@H]1CCCN1C(=O)[C@H](CCCNC(=N)N)NC(=O)[C@@H](C)CCCNC1=NCCN1)C(C)(C)C)C(=O)O (X25-RPY[Tle]L-OH) | 0 | 79.31
CC(C)C[C@H](NC(=O)[C@@H](NC(=O)[C@H](Cc1ccc(O)cc1)NC(=O)[C@@H]1CCCN1C(=O)[C@H](CCCNC(=N)N)NC(=O)[C@@H](C)CCCN1CCNC1=N)C(C)(C)C)C(=O)O (X17-RPY[Tle]L-OH) | 0 | 55
CC(C)C[C@H](NC(=O)[C@@H](NC(=O)[C@H](Cc1ccc(O)cc1)NC(=O)[C@@H]1CCCN1C(=O)[C@H](CCCNC(=N)N)NC(=O)CCCCN1CCNC1=N)C(C)(C)C)C(=O)O (X18-RPY[Tle]L-OH) | 0 | 82.8
CNCCCCC(=O)N[C@@H](CCCNC(=N)N)C(=O)N1CCC[C@H]1C(=O)N[C@@H](Cc1ccc(O)cc1)C(=O)N[C@H](C(=O)N[C@@H](CC(C)C)C(=O)O)C(C)(C)C (NMe5Ava-RPY[Tle]L-OH) | 120 | 100
C/N=C(\NC)NCCC[C@H](C)C(=O)N[C@@H](CCCNC(=N)N)C(=O)N1CCC[C@H]1C(=O)N[C@@H](Cc1ccc(O)cc1)C(=O)N[C@H](C(=O)N[C@@H](CC(C)C)C(=O)O)C(C)(C)C (X28-RPY[Tle]L-OH) | 0 | 63.3
CC(C)C[C@H](NC(=O)[C@@H](NC(=O)[C@H](Cc1ccc(O)cc1)NC(=O)[C@@H]1CCCN1C(=O)[C@H](CCCNC(=N)N)NC(=O)CCCCCN)C(C)(C)C)C(=O)O (H-[Ahx]RPY[Tle]L-OH) | 0 | 48
CC(C)C[C@H](NC(=O)[C@@H](NC(=O)[C@H](Cc1ccc(O)cc1)NC(=O)[C@@H]1CCCN1C(=O)[C@H](CCCNC(=N)N)NC(=O)CCCCCCN)C(C)(C)C)C(=O)O (H-[Ahp]RPY[Tle]L-OH) | 60 | 100
CC(C)C[C@H](NC(=O)[C@@H](NC(=O)[C@H](Cc1ccc(O)cc1)NC(=O)[C@@H]1CCCN1C(=O)[C@H](CCCNC(=N)N)NC(=O)CCCCC[N+](C)(C)C)C(C)(C)C)C(=O)O.[Cl-] ({Hexanoyl(6-NMe3+)}-RPY[Tle]L-OH) | 0 | 84

Compound | Duration at 100% MPE (Rattus norvegicus [1]) [min] | MPE (Rattus norvegicus [2]) [%]
CC(C)C[C@H](NC(=O)[C@@H](NC(=O)[C@H](Cc1ccc(O)cc1)NC(=O)[C@@H]1CCCN1C(=O)[C@H](CCCNC(=N)N)NC(=O)CCCCNC1=NCCCN1)C(C)(C)C)C(=O)O (X15-RPY[Tle]L-OH) | 0 | 79.62
CC/N=C(\NCC)NCCCCC(=O)N[C@@H](CCCNC(=N)N)C(=O)N1CCC[C@H]1C(=O)N[C@@H](Cc1ccc(O)cc1)C(=O)N[C@H](C(=O)N[C@@H](CC(C)C)C(=O)O)C(C)(C)C (X13-RPY[Tle]L-OH) | 15 | 95.68
CCNC(=N)NCCC[C@H](C)C(=O)N[C@@H](CCCNC(=N)N)C(=O)N1CCC[C@H]1C(=O)N[C@@H](Cc1ccc(O)cc1)C(=O)N[C@H](C(=O)N[C@@H](CC(C)C)C(=O)O)C(C)(C)C (X23-RPY[Tle]L-OH) | 0 | 74.48
CC/N=C(\NCC)NCCC[C@H](C)C(=O)N[C@@H](CCCNC(=N)N)C(=O)N1CCC[C@H]1C(=O)N[C@@H](Cc1ccc(O)cc1)C(=O)N[C@H](C(=O)N[C@@H](CC(C)C)C(=O)O)C(C)(C)C (X21-RPY[Tle]L-OH) | 0 | 10
CC(C)C[C@H](NC(=O)[C@@H](NC(=O)[C@H](Cc1ccc(O)cc1)NC(=O)[C@@H]1CCCN1C(=O)[C@H](CCCNC(=N)N)NC(=O)[C@@H](C)CCCC[N+](C)(C)C)C(C)(C)C)C(=O)O.[Cl-] (X9-RPY[Tle]L-OH) | 15 | 67.2
CNC(=N)NCCCCC(=O)N[C@@H](CCCNC(=N)N)C(=O)N1CCC[C@H]1C(=O)N[C@@H](Cc1ccc(O)cc1)C(=O)N[C@H](C(=O)N[C@@H](CC(C)C)C(=O)O)C(C)(C)C (X20-RPY[Tle]L-OH) | 75 | 100
CC(C)C[C@H](NC(=O)[C@@H](NC(=O)[C@H](Cc1ccc(O)cc1)NC(=O)[C@@H]1CCCN1C(=O)[C@H](CCCNC(=N)N)NC(=O)[C@@H](C)CCCCCN(C)C)C(C)(C)C)C(=O)O (X10-RPY[Tle]L-OH) | 0 | 60.94
CCNC(=N)NCCCCC(=O)N[C@@H](CCCNC(=N)N)C(=O)N1CCC[C@H]1C(=O)N[C@@H](Cc1ccc(O)cc1)C(=O)N[C@H](C(=O)N[C@@H](CC(C)C)C(=O)O)C(C)(C)C (X31-RPY[Tle]L-OH) | 0 | 37.36
CC(C)C[C@H](NC(=O)[C@@H](NC(=O)[C@H](Cc1ccc(O)cc1)NC(=O)[C@@H]1CCCN1C(=O)[C@H](CCCNC(=N)N)NC(=O)[C@@H](C)CCCN)C(C)(C)C)C(=O)O ({Ava(2S-Me)}-RPY[Tle]L-OH) | 0 | 89.4
CCN1CCN(CCCCC(=O)N[C@@H](CCCNC(=N)N)C(=O)N2CCC[C@H]2C(=O)N[C@@H](Cc2ccc(O)cc2)C(=O)N[C@H](C(=O)N[C@@H](CC(C)C)C(=O)O)C(C)(C)C)C1=N (X5-RPY[Tle]L-OH) | 0 | 80.48
CC(C)C[C@H](NC(=O)[C@@H](NC(=O)[C@H](Cc1ccc(O)cc1)NC(=O)[C@@H]1CCCN1C(=O)[C@H](CCCNC(=N)N)NC(=O)[C@@H](C)CCCCC[N+](C)(C)C)C(C)(C)C)C(=O)O.[Cl-] (X30-RPY[Tle]L-OH) | 0 | 19.9
CC(C)C[C@H](NC(=O)[C@@H](NC(=O)[C@H](Cc1ccc(O)cc1)NC(=O)[C@@H]1CCCN1C(=O)[C@H](CCCNC(=N)N)NC(=O)[C@@H](C)CCCNC(=N)N)C(C)(C)C)C(=O)O (X8-RPY[Tle]L-OH) | 0 | 48.52
CC(C)C[C@H](NC(=O)[C@@H](NC(=O)[C@H](Cc1ccc(O)cc1)NC(=O)[C@@H]1CCCN1C(=O)[C@H](CCCNC(=N)N)NC(=O)[C@@H](C)CCCCCN)C(C)(C)C)C(=O)O (X11-RPY[Tle]L-OH) | 45 | 100
CNC(=N)NCCC[C@H](C)C(=O)N[C@@H](CCCNC(=N)N)C(=O)N1CCC[C@H]1C(=O)N[C@@H](Cc1ccc(O)cc1)C(=O)N[C@H](C(=O)N[C@@H](CC(C)C)C(=O)O)C(C)(C)C (X14-RPY[Tle]L-OH) | 75 | 100
CC(C)C[C@H](NC(=O)[C@@H](NC(=O)[C@H](Cc1ccc(O)cc1)NC(=O)[C@@H]1CCCN1C(=O)[C@H](CCCNC(=N)N)NC(=O)CCCCNC1=NCCN1)C(C)(C)C)C(=O)O (X2-RPY[Tle]L-OH) | 0 | 76.4
